Data from PubChem BioAssay AID2269 (The Scripps Research Institute Molecular Screening Center, 2010).
Active and inactive are the calls of the source. How the calls were made is not given here.

Target: Serine hydrolase RBBP9 (Homo sapiens) (UniProt O75884)
Assay: RBBP9 serine hydrolase inhibitors, late-stage follow-up, orthogonal assay, biochemical, gel-based ABPP, FP-rhodamine, powder samples (AID 2269)
Settings: recombinant RBBP9, gel-based ABPP, FP-rhodamine labeling; at 20 µM; stronger effect = higher value
Summary of the method: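 material = recombinant RBBP9 | probe or stimulus = FP-rhodamine probe, 75 nM final | dosing = single compound concentration per test | times = compound preincubation with enzyme 30 min at 25 °C, probe labeling 45 min | measured by = in-gel fluorescence after SDS-PAGE | measure = percent inhibition from band density | controls = DMSO vehicle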

Sequence of Serine hydrolase RBBP9 (Homo sapiens) (O75884 whole entry, looked up): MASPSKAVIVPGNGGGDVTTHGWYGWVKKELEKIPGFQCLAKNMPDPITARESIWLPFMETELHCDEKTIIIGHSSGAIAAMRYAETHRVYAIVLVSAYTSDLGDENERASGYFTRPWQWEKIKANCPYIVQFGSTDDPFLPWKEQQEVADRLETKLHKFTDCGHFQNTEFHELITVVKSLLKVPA

| SMILES | inhibition |
| --- | --- |
| C/C(=N\OC(=O)c1ccccc1)c1nccs1 | 62% |
| COc1ccc(C(=O)O/N=C(\C)c2nccs2)cc1 | 60% |
| CC1=CC(=NOC(=O)/C=C/c2ccccc2)C=C(C)C1=O | 78% |
| NC(=O)C(=NOC(=O)c1ccccc1Cl)c1nc(-c2ccc(Br)cc2)cs1 | 0% (inactive) |
| C/C(=N\OC(=O)c1c(-c2c(F)cccc2Cl)noc1C)c1nccs1 | 14% (inactive) |
| NC(=O)C(=NOC(=O)c1ccccc1)c1nc(-c2ccc(Cl)cc2)cs1 | 57% |
| C/C(=N\OC(=O)c1ccc(I)cc1)c1nccs1 | 66% |
| CC(=NOC(=O)c1ccc(S(=O)(=O)N2CCOCC2)cc1)c1cc2ccccc2o1 | 15% (inactive) |
| C/C(=N\OC(=O)c1ccc(F)cc1)c1nccs1 | 76% |
| C/C(=N\OC(=O)c1ccc(Cl)cc1)c1nccs1 | 78% |
| C/C(=N\OC(=O)c1cccc(Cl)c1)c1nccs1 | 63% |
| C/C(=N\OC(=O)N1CCCCC1)c1nccs1 | 0% (inactive) |
| CC(C)=NOC(=O)c1cn(-c2ccccc2)nc1-c1ccc(F)cc1 | 0% (inactive) |
| C/C(=N\OC(=O)c1ccc(-c2ccccc2)cc1)c1nccs1 | 4% (inactive) |
| COc1ccc(C(=O)O/N=C2\C=C(C)C(=O)C=C2C)cc1 | 76% |
| COc1ccc(/C(N)=N/OC(=O)C23CC4CC(CC(C4)C2)C3)cc1OC | 28% (inactive) |
| CC(=NOC(=O)c1c(-c2ccccc2Cl)noc1C)c1nccs1 | 17% (inactive) |
| C/C(=N\OC(=O)c1ccccc1F)c1nccs1 | 64% |
| C/C(=N\OC(=O)C1CCCCC1)c1nccs1 | 91% |
| C/C(=N\OC(=O)c1ccc([N+](=O)[O-])cc1)c1nccs1 | 15% (inactive) |
| N/C(Cc1ccc(Cl)cc1)=N\OC(=O)C1CCCCC1 | 0% (inactive) |
| CC(=NOC(=O)c1ccc(-c2ccccc2)cc1)c1cccs1 | 0% (inactive) |
| CC(=O)ON=C(C)c1cc(C(C)(C)C)cc2c1CCC2(C)C | 0% (inactive) |
| CC(=O)O/N=C(\C)c1nccs1 | 0% (inactive) |
| COc1ccc(C(=O)ON=C2C=C(C)C(=O)C(C)=C2)cc1 | 93% |

Now from value to compound:

| inhibition | SMILES |
| --- | --- |
| 48% (inactive) | COc1ccc(C(=O)ON=C2C(C)=CC(=O)C=C2C)cc1 |
| 6% (inactive) | N/C(Cc1cccs1)=N\OC(=O)C12CC3CC(CC(C3)C1)C2 |
| 5% (inactive) | NC(=NOC(=O)C1CCCCC1)c1cccc([N+](=O)[O-])c1 |
| 0% (inactive) | CC(=NOC(=O)c1ccc(-c2cc(Cl)ccc2Cl)o1)c1ccccc1 |
| 0% (inactive) | C/C(=N\OC(=O)c1ccccc1O)c1cccs1 |
| 0% (inactive) | CC(C)=NOC(=O)c1cn(-c2ccccc2)nc1-c1cccs1 |
| 10% (inactive) | CC(=NOC(=O)c1cn(-c2ccccc2)nc1-c1ccc(Cl)cc1)c1ccccc1 |
| 46% (inactive) | C/C(=N\OC(=O)c1cccc(C(F)(F)F)c1)c1nccs1 |
| 66% | C/C(=N\OC(=O)c1c(F)cccc1F)c1nccs1 |
| 0% (inactive) | C/C(=N\OC(=O)c1ccccc1Cl)c1ccc(Br)cc1 |
| 42% (inactive) | C/C(=N\OC(=O)/C=C/c1ccccc1)c1nccs1 |
| 42% (inactive) | C#CCCC(=O)O/N=C(\C)c1nccs1 |
